The record followed here is ChEMBL document CHEMBL1649387, “Synthesis and evaluation of quinonoid compounds against tumor cell lines” (Eur J Med Chem, 2011).

Structures are written as SMILES. Calls of active or inactive are those of the source. No cut-off for these calls is given here.

Assay [1] deals with MDA-MB-435. Put plainly: Induction of lipid peroxidation in human MDA-MB-435 cells assessed as increase in TBARS formation at 5 uM after 24 hrs. It is filed as functional, cell-based. In a few lines:
(§1)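 Cells treated 24 h, with or without 24 h pretreatment with 5 mM NAC. Cells lysed with Tris-HCl (15 mM, 1 h) and heated with TCA/HCl/thiobarbituric acid for 15 min at 100 °C, then centrifuged. TBARS read at 532 nm against hydrolyzed 1,1,3,3-tetramethoxypropane standard and normalized to protein.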

In assay [2] the test system is HL-60. Briefly: Induction of lipid peroxidation in human HL60 cells assessed as increase in TBARS formation at 5 uM after 24 hrs in presence of […]. It is filed as functional, cell-based. In a few lines:
as §1

In assay [3] the test system is MDA-MB-435. Put plainly: Induction of apoptosis in human MDA-MB-435 cells assessed as cell viability at 5 uM after 24 hrs by trypan blue exclusion assay in presence of […]. It is filed as functional, cell-based. Summed up: (§2)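 Cells incubated 24 h, with or without 24 h pretreatment with 5 mM NAC. Viability determined by trypan blue dye exclusion.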
The subject of assay [4] is HL-60. Put plainly: Induction of apoptosis in human HL60 cells assessed as cell viability at 5 uM after 24 hrs by trypan blue exclusion assay in presence of […]. The format is functional, cell-based. Summed up: as §2
Assay [5] concerns HCT-8. Briefly: Induction of apoptosis in human HCT8 cells assessed as cell viability at 5 uM after 24 hrs by trypan blue exclusion assay. It is filed as functional, cell-based. Summed up: as §2
Assay [6] has as its system SF-295. Put plainly: Induction of apoptosis in human SF295 cells assessed as cell viability at 5 uM after 24 hrs by trypan blue exclusion assay. The format is functional, cell-based. Summed up:
as §2

The test system of assay [7] is HL-60. Put plainly: Induction of apoptosis in human HL60 cells assessed as cell viability at 5 uM after 24 hrs by trypan blue exclusion assay. It is filed as functional, cell-based. Summed up: as §2
The test system of assay [8] is MDA-MB-435. Put plainly: Induction of apoptosis in human MDA-MB-435 cells assessed as cell viability at 5 uM after 24 hrs by trypan blue exclusion assay. It is filed as functional, cell-based. Summed up: as §2
Assay [9] deals with HL-60. Briefly: Cytotoxicity against human HL60 cells after 72 hrs by MTT assay. Conditions: HL-60, 72 h. It is filed as functional, cell-based. A general note: Tetrazolium dyes change colour on reduction, which living cells bring about.
Assay [10] concerns MDA-MB-435. Put plainly: Cytotoxicity against human MDA-MB-435 cells after 72 hrs by MTT assay. Conditions: MDA-MB-435, 72 h. It is filed as functional, cell-based.
The test system of assay [11] is HCT-8. Briefly: Cytotoxicity against human HCT8 cells after 72 hrs by MTT assay. It is filed as functional, cell-based. The settings on record: HCT-8, 72 h.
The test system of assay [12] is SF-295. Briefly: Cytotoxicity against human SF295 cells after 72 hrs by MTT assay. The settings on record: SF-295, 72 h. It is filed as functional, cell-based.
Assay [13] deals with HL-60. Put plainly: Induction of lipid peroxidation in human HL60 cells assessed as increase in TBARS formation at 5 uM after 24 hrs. The format is functional, cell-based. Summed up:
as §1

Assay [14] has as its system HCT-8. Put plainly: Induction of lipid peroxidation in human HCT8 cells assessed as increase in TBARS formation at 5 uM after 24 hrs. The format is functional, cell-based. In a few lines: as §1
Assay [15] deals with SF-295. Put plainly: Induction of lipid peroxidation in human SF295 cells assessed as increase in TBARS formation at 5 uM after 24 hrs. The format is functional, cell-based. In a few lines:
as §1

For assay [16], the system named is MDA-MB-435. Briefly: Induction of lipid peroxidation in human MDA-MB-435 cells assessed as increase in TBARS formation at 5 uM after 24 hrs in presence of […]. It is filed as functional, cell-based. In a few lines:
as §1

The test system of assay [17] is HCT-8. Briefly: Induction of lipid peroxidation in human HCT8 cells assessed as increase in TBARS formation at 5 uM after 24 hrs in presence of […]. The format is functional, cell-based. Summed up: as §1
For assay [18], the system named is SF-295. Put plainly: Induction of lipid peroxidation in human SF295 cells assessed as increase in TBARS formation at 5 uM after 24 hrs in presence of […]. The format is functional, cell-based. In a few lines: as §1
Assay [19] concerns HCT-8. Briefly: Induction of apoptosis in human HCT8 cells assessed as cell viability at 5 uM after 24 hrs by trypan blue exclusion assay in presence of […]. The format is functional, cell-based. In a few lines: as §2
The test system of assay [20] is SF-295. Put plainly: Induction of apoptosis in human SF295 cells assessed as cell viability at 5 uM after 24 hrs by trypan blue exclusion assay in presence of […]. The format is functional, cell-based. In a few lines:
as §2

The subject of assay [21] is HL-60. Briefly: Genotoxicity in human HL60 cells assessed as DNA strand breaks at 5 uM after 24 hrs by comet assay. It is filed as functional, cell-based. In a few lines:
(§3)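 Cells treated 24 h, with or without 24 h pretreatment with 5 mM NAC. Cells embedded in 0.75% low-melt agarose and lysed (pH 10.0, 4 °C, ≥1 h). DNA unwound 20 min in 300 mM NaOH/1 mM EDTA (pH >13), then electrophoresed 20 min at 0.86 V/cm and stained with ethidium bromide. 100 cells scored visually into classes 0–4 to give damage index.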

Assay [22] has as its system MDA-MB-435. Briefly: Genotoxicity in human MDA-MB-435 cells assessed as DNA strand breaks at 5 uM after 24 hrs by comet assay. It is filed as functional, cell-based. In a few lines: as §3
Assay [23] deals with HCT-8. Briefly: Genotoxicity in human HCT8 cells assessed as DNA strand breaks at 5 uM after 24 hrs by comet assay. The format is functional, cell-based. Summed up:
as §3

For assay [24], the system named is SF-295. Put plainly: Genotoxicity in human SF295 cells assessed as DNA strand breaks at 5 uM after 24 hrs by comet assay. The format is functional, cell-based. Summed up: as §3
For assay [25], the system named is HL-60. Briefly: Genotoxicity in human HL60 cells assessed as DNA strand breaks at 5 uM after 24 hrs by comet assay in presence of […]. It is filed as functional, cell-based. In a few lines:
as §3

In assay [26] the test system is MDA-MB-435. Put plainly: Genotoxicity in human MDA-MB-435 cells assessed as DNA strand breaks at 5 uM after 24 hrs by comet assay in presence of […]. It is filed as functional, cell-based. In a few lines: as §3
The subject of assay [27] is HCT-8. Briefly: Genotoxicity in human HCT8 cells assessed as DNA strand breaks at 5 uM after 24 hrs by comet assay in presence of […]. It is filed as functional, cell-based. In a few lines: as §3
Assay [28] concerns SF-295. Put plainly: Genotoxicity in human SF295 cells assessed as DNA strand breaks at 5 uM after 24 hrs by comet assay in presence of […]. It is filed as functional, cell-based. In a few lines: as §3
The next assay concerns PBMC. Put plainly: Cytotoxicity against human PBMC cells after 72 hrs by Alamar Blue assay. It is filed as cell-based.
Assay [29] has as its system HL-60. Briefly: Induction of apoptosis in human HL60 cells assessed as apoptotic nuclei at 5 uM after 24 hrs by acridine orange/ethidium bromide staining based fluorescence microscopy. It is filed as functional. Summed up:
(§4)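 Cells exposed 24 h, with or without 24 h pretreatment with 1-bromoheptane. Cell suspension mixed with acridine orange/ethidium bromide (each 100 in PBS) and spread on slide. 300 cells counted per point by fluorescence microscopy to give % apoptotic cells. Mean ± S.E.M. of three experiments.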

The subject of assay [30] is MDA-MB-435. Put plainly: Induction of apoptosis in human MDA-MB-435 cells assessed as apoptotic nuclei at 5 uM after 24 hrs by acridine orange/ethidium bromide staining based fluorescence microscopy. The format is functional. In a few lines:
as §4

The test system of assay [31] is HCT-8. Briefly: Induction of apoptosis in human HCT8 cells assessed as apoptotic nuclei at 5 uM after 24 hrs by acridine orange/ethidium bromide staining based fluorescence microscopy. The format is functional. In a few lines: as §4
For assay [32], the system named is SF-295. Put plainly: Induction of apoptosis in human SF295 cells assessed as apoptotic nuclei at 5 uM after 24 hrs by acridine orange/ethidium bromide staining based fluorescence microscopy. The format is functional. In a few lines:
as §4

The subject of assay [33] is HL-60. Put plainly: Induction of apoptosis in human HL60 cells assessed as apoptotic nuclei at 5 uM after 24 hrs by acridine orange/ethidium bromide staining based fluorescence microscopy in presence of 1-bromoheptane. The format is functional. Summed up:
as §4

The test system of assay [34] is MDA-MB-435. Briefly: Induction of apoptosis in human MDA-MB-435 cells assessed as apoptotic nuclei at 5 uM after 24 hrs by acridine orange/ethidium bromide staining based fluorescence microscopy in presence of 1-bromoheptane. It is filed as functional. In a few lines: as §4
The subject of assay [35] is HCT-8. Put plainly: Induction of apoptosis in human HCT8 cells assessed as apoptotic nuclei at 5 uM after 24 hrs by acridine orange/ethidium bromide staining based fluorescence microscopy in presence of 1-bromoheptane. The format is functional. Summed up:
as §4

In assay [36] the test system is SF-295. Put plainly: Induction of apoptosis in human SF295 cells assessed as apoptotic nuclei at 5 uM after 24 hrs by acridine orange/ethidium bromide staining based fluorescence microscopy in presence of 1-bromoheptane. It is filed as functional. Summed up: as §4

As a reminder, the IC50 is the midpoint of a concentration-inhibition curve. High values mean weaker potency, low ones greater potency. Turning to `CC1(C)OC2=C(C(=O)C(=O)c3ccccc32)[C@H](n2cc(-c3ccccc3)nn2)[C@H]1Br`, the outcome in the assay with MDA-MB-435 [1], in the assay with HCT-8 [5], in the assay with SF-295 [6], with HL-60 [7], with MDA-MB-435 [8] and in the assay on HL-60 [13] was Active. Further, the outcome with HCT-8 [14], in the assay with SF-295 [15], in the assay on HL-60 [21], in the assay with MDA-MB-435 [22], in the assay with HCT-8 [23] and in the assay on SF-295 [24] was Active. In addition, the result with HL-60 [2], with MDA-MB-435 [3], in the assay with HL-60 [4], in the assay with MDA-MB-435 [16], with HCT-8 [17] and in the assay on SF-295 [18] was inactive. Further, the outcome in the assay on HCT-8 [19], with SF-295 [20], in the assay with HL-60 [25], in the assay with MDA-MB-435 [26], in the assay on HCT-8 [27] and in the assay with SF-295 [28] was inactive. Also, the IC50 in the assay with HL-60 [9] was 1.01 µM; in the assay on MDA-MB-435 [10] it was 1.22 µM; with HCT-8 [11], 1.37 µM; in the assay on SF-295 [12] it was 1.55 µM.

For `O=C1c2ccccc2C(=O)c2c1ccc1nc(-c3ccc(O)cc3)[nH]c21`, the IC50 with PBMC, in the assay on HL-60 [9], in the assay on MDA-MB-435 [10], with HCT-8 [11] and in the assay with SF-295 [12] was > 14.7 µM throughout. For the same molecule, the Activity in the assay on HL-60 [29] was 10.7%; in the assay with MDA-MB-435 [30] it was 9.56%; in the assay with HCT-8 [31], 8.51%; in the assay with SF-295 [32], 5.93%; in the assay on HL-60 [33], 14.26%; in the assay on MDA-MB-435 [34], 13.07%. For the same molecule, the Activity was 11.16% with HCT-8 [35] and 10.18% with SF-295 [36].

With `O=C1c2ccccc2C(=O)c2c1ccc1nc(-c3ccccc3O)[nH]c21`, the IC50 with PBMC was > 14.7 µM; in the assay on HL-60 [9], > 14.7 µM; in the assay with MDA-MB-435 [10] it was > 14.7 µM; in the assay on HCT-8 [11], 3.64 µM; in the assay on SF-295 [12], 3.87 µM. The Activity in the assay on HL-60 [29] was determined as 8.21%; in the assay on MDA-MB-435 [30], 7.39%; in the assay with HCT-8 [31], 6.48%; in the assay with SF-295 [32] it was 11.73%; with HL-60 [33] it was 12.59%; in the assay on MDA-MB-435 [34] it was 10.04%. The Activity is reported as 4.19% in the assay with HCT-8 [35] and 9.91% in the assay with SF-295 [36].

On to `Cc1cccc(-c2nc3ccc4c(c3[nH]2)C(=O)c2ccccc2C4=O)c1`, for which the IC50 in the assay on PBMC, with HL-60 [9], with MDA-MB-435 [10], with HCT-8 [11] and in the assay on SF-295 [12] was > 14.8 µM in each case. Also, the Activity in the assay on HL-60 [29] was 7.33%; with MDA-MB-435 [30] it was 9.81%; with HCT-8 [31], 12.01%; with SF-295 [32], 10.05%; with HL-60 [33], 6.18%; in the assay with MDA-MB-435 [34], 6.17%. Also, the Activity with HCT-8 [35] worked out at 7.28%; in the assay with SF-295 [36], 7.38%.
